# Screens (PubChem)
# Only some compounds are listed: those with a hit (about 5% of all), similar ones and a draw of the others.
# CSC inhib: blocks cancer stem cells; cancer stem cell-like cells viability, luminescence; inhibition, % at 7.5 µM; actives 1.1% (n = 300,000); AID 2717; in the data active = inhibition above about 75%; inconclusive = no clear call, values can overlap the other calls; tested in HMLE shEcad cells
# Mdm2-MdmX inh: disrupts the human Mdm2-MdmX interaction; O15151+Q00987; inhibition, % at 8 µM; SaOS-2 split-luciferase Mdm2/MdmX complementation, luminescence; AID 485346; actives 3% (n = 330,000);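 active = inhibition of at least 50% at 8 µM in the primary screen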
# T cruzi repl: T. cruzi replication inhibition | inhibition, % (test concentration not listed) | T. cruzi beta-gal in NIH3T3, luminescence, 90 h | actives 1.4% (n = 300,000);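 active = mean inhibition across valid replicates above about 55%, limit read from the data; inconclusive = mean below that limit but half or more replicates reach it; inactive = mean below it, under half of replicates reach it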;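 note: signal also drops with host cell toxicity which is not excluded here; 0% = plate median of DMSO wells and 100% = zero luminescence signal; higher percent means less beta-gal luminescence so fewer parasites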
#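 Assay system: NIH/3T3 fibroblasts plus reporter T. cruzi. Amount: NIH/3T3 cells, 5,000 per well. Buffer or medium: DMEM, 2% fetal bovine serum. Doses: compound pinned at 50 nL/well, DMSO. Schedule: ≥90 h infection period, 3 h prior cell attachment. Signal: luminescent β-galactosidase signal after 60 min lysis. Read-out: parasite load inhibition, %.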
# XBP1 UPR activ: activators of adaptive arm of unfolded protein response (XBP1). CHO-XBP1 luciferase reporter, IRE1-XBP1 UPR activation, luminescence; percent of tunicamycin response, DMSO as zero. activation, % at 20 µM. actives 0.33% (n = 330,000). AID 463104;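 active = versus positive control, 20 µM dose yields 30% or more activation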;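 note: 100% = tunicamycin at 10 µg/mL and 0% = DMSO only wells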
#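 Material: CHO cell line with stable XBP1 luciferase reporter; buffer or medium: F12 medium containing 10% fetal bovine serum; compound: single point, 20 µM final compound, 1% DMSO; incubation: 6 h treatment, 37 °C; measured by: glow luminescence from Steady-Glo reagent; evaluation: activation, % of tunicamycin; control set: tunicamycin high, DMSO low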
# CHOP UPR activ: apoptotic UPR (CHOP) activation; CHO-CHOP luciferase reporter, luminescence; percent of tunicamycin response over DMSO baseline; activation, % at 10 µM; actives 0.34% (n = 330,000); AID 449763;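 active = at 10 µM dose, activation of 40% or more, normalized to positive control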;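 note: 100% = tunicamycin at 10 µg/mL and 0% = DMSO alone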
#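 Material: CHO-CHOP cells, stable luciferase reporter of PERK-eIF2a-CHOP signalling; quantity: 500 reporter cells seeded per well; buffer or medium: F12 medium containing 10% fetal bovine serum; compound: one dose, 10 µM in 0.5% DMSO; incubation: 6 h compound treatment, 37 °C; measured by: Steady-Glo luciferase luminescence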
# Beta apoptosis: blocks beta cell apoptosis | protection from apoptosis, % (no concentration beside the values) | INS-1E cytokine-induced death, ATP luminescence, 48 h; percent of positive-control rescue, neutral wells zero | actives 0.8% (n = 300,000);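 active = Every replicate reaches about 75%, or at least half do and their mean reaches it too, limit read from the data; inconclusive = At least half of replicates reach the limit but their mean does not; inactive = Under half of replicates reach the limit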;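 note: 0% = cytokine-treated negative control wells and 100% = positive control rescue; higher means more ATP so stronger rescue from cytokine killing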
# CHOP UPR conf: confirmation of apoptotic unfolded protein response (CHOP) activators. shares compounds with CHOP UPR activ. CHO-CHOP cells, CHOP-luciferase reporter luminescence; percent of tunicamycin response, DMSO as zero. activation, % at 10 µM. actives 64% (n = 1,000); in the data active = activation above about 33%;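 note: 0% = DMSO wells and 100% = tunicamycin 10 µg/mL wells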
# UPR XBP1 confirm: adaptive UPR (XBP1) activation, confirmed | shares compounds with XBP1 UPR activ | CHO-XBP1 IRE1-XBP1 luciferase reporter, luminescence | activation, % at 20 µM | actives 63% (n = 1,000);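 active = reporter signal at least 30% of the positive control's activation in two or more of four replicate wells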;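 note: plate controls were DMSO negative control for no effect and tunicamycin 10 µg/mL positive control for full effect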
# Mdm2-MdmX conf: human Mdm2/MdmX binding inhibition, confirmed. shares compounds with Mdm2-MdmX inh. luminescent assay. inhibition, % at 8 µM. actives 55% (n = 10,000); in the data active = inhibition above about 40%
# FLuc counter: inhibits full-length luciferase, flagging false Mdm2/MdmX hits; shares compounds with Mdm2-MdmX inh; SaOS-2 full-length luciferase counterscreen, luminescence; inhibition, % at 8 µM; actives 77% (n = 6,200); AID 504607;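 active = mean inhibition at 8 µM reaching about 37%, which flags the compound as non-specific, limit read from the data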;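 note: p53-null SaOS-2 cells with luciferase driven by a doxycycline-inducible promoter; compound on cells about two nights before reading with doxycycline added after day one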
# Active calls of the source: *; ? = inconclusive; nt = no result given.
SMILES,CSC inhib,Mdm2-MdmX inh,T cruzi repl,XBP1 UPR activ,CHOP UPR activ,Beta apoptosis,CHOP UPR conf,Mdm2-MdmX conf,FLuc counter,others
O=C(Nc1ccc2oc(-c3ccncc3)nc2c1)c1ccc([N+](=O)[O-])o1,nt,56*,16,15,162*,47,46*,44*,45*,
COc1cc(OC)c(NC2=CC(=O)C(=O)c3ccccc32)cc1Cl,102*,70*,20,20,53*,120*,18,66*,46*,
COc1ccc2[nH]c(=O)c(CN(Cc3cccnc3)Cc3nnnn3CC3CCCO3)cc2c1 (stereo not drawn),-3,-22,3,-2,0,-3,nt,nt,nt,
Fc1cccc(Nc2c3c(nc4ccccc24)CCC3)c1,4,30,25,-1,-2,12,nt,nt,nt,
Oc1c(CN2CCc3ccccc3C2)cc(Cl)c2cccnc12,84*,70*,51,21,86*,8,325*,80*,46*,
Oc1c(CN2CCCCC2)cc(Br)c2cccnc12,33,77*,56*,26,88*,96*,125*,75*,36*,
CCOC(=O)/C(=C\c1cccc(O)c1)c1nc2sc(C)c(C)c2c(=O)[nH]1,60,82*,-10,-2,47*,-27,163*,35,27,
CCc1nnc(NC(=O)c2ccc(S(=O)(=O)N(C)c3ccccc3)cc2)o1,29,24,-24,0,4,9,nt,nt,nt,
COc1ccccc1Cn1c(=S)[nH]c2cc(C(=O)N3CCN(c4ccccc4OC)CC3)ccc2c1=O,-7,61*,-28,-5,84*,-6,1,42*,54*,
COCCN(C(=O)c1ccc(-c2ccc(Cl)cc2)o1)c1c(N)n(Cc2ccccc2)c(=O)[nH]c1=O,-1,21,-1,0,0,0,nt,nt,nt,
CCOc1ncccc1C(=O)OCC(=O)NCCCc1ccccc1,-4,-11,nt,-2,0,-5,nt,nt,nt,
COc1ccc(S(=O)(=O)N2CCCCCC2)cc1C(=O)N(C)Cc1cccs1,-7,19,7,-3,1,-5,nt,nt,nt,
Oc1c(Cl)cc(CN2CCOCC2)c2cccnc12,nt,78*,nt,20,134*,29,128*,84*,42*,
COCc1cc(C)nc(SCC(=O)Nc2cccc(C)c2C)c1C#N,-11,14,-11,-4,2,-1,nt,nt,nt,
O=C(Nc1ccc(-c2nc3cc(NC(=O)c4cccs4)ccc3o2)cc1)c1cccs1,10,60*,-3,148*,195*,26,202*,23,nt,UPR XBP1 confirm=324*
COc1ccc(N=Nc2ccc(O)c3ncccc23)cc1,151*,77*,46,11,153*,104*,148*,84*,32,
COc1ccc(CCNC(=O)c2cc3c(=O)n4cccc(C)c4nc3n(Cc3ccco3)c2=N)cc1OC,74,100*,39,1,245*,105*,1,96*,3,
COc1ccc(N2CCN(c3nc4cc(C)ccc4cc3C=O)CC2)cc1,11,38,-8,4,3,0,nt,nt,nt,
CN(C)CC(CCC(CN(C)C)C(O)(c1ccccc1)c1ccccc1)C(O)(c1ccccc1)c1ccccc1 (stereo not drawn),nt,100*,40,35*,77*,nt,84*,99*,52*,UPR XBP1 confirm=43*
CCOC(=O)c1sc(NC(=O)c2cc(-c3cccc(O)c3)on2)c(C(=O)OCC)c1C,-1,43,-15,-3,1,nt,nt,nt,nt,
COc1ccc(O)c(/C=N/Nc2nc(Nc3ccccc3)nc(-n3nc(C)cc3C)n2)c1,92*,75*,35,0,102*,96*,112*,44*,84*,
COc1cccc(C(=O)O/N=C(\N)c2ccc([N+](=O)[O-])cc2)c1,1,-9,6,2,2,0,nt,nt,nt,
O=S(=O)(Nc1ccccc1)c1ccc(-c2cnc(C3CC3)o2)cc1,55,49,-21,-6,-2,3,nt,nt,nt,
O=C(C[C@H]1C[C@H](C(=O)N2CCCCC2)[C@@]2(CCc3ccccc3)c3[nH]c4ccc(Cl)cc4c3CCN2C1=O)NCCC1=CCCCC1,nt,77*,nt,144*,55*,nt,84*,25,nt,UPR XBP1 confirm=146*
Cc1cccc(NC(=O)c2nc[nH]c2C(=O)Nc2cccc(C)c2)c1,4,40,-5,3,1,5,nt,nt,nt,
SMILES,CSC inhib,Mdm2-MdmX inh,T cruzi repl,XBP1 UPR activ,CHOP UPR activ,Beta apoptosis,CHOP UPR conf,Mdm2-MdmX conf,FLuc counter,others
COC(=O)c1cc(=O)n(Cc2ccco2)c(=Nc2ccc(F)c(Cl)c2)s1,94*,100*,50,7,55*,14,54*,35,65*,
CCOc1ccc2nc3cc(NCc4ccc(OC)cc4)ccc3c(N)c2c1,121*,97*,53,4,71*,28,1,85*,15,
CCCCN=C1SC(C(=O)Nc2sc3c(c2C(=O)OC)CCC3)C(N)=C1C(=O)N1CCOCC1 (stereo not drawn),2,66*,2,166*,109*,-18,2,-14,nt,UPR XBP1 confirm=16
COc1ccc(Nc2ccc3c(c2)=NC2(CCCCC2)[N+]=3[O-])cc1,52,100*,58*,13,45*,104*,21,59*,39*,
Cc1cccc(N2CCN(C(=O)NCc3ccc(Cl)cc3)CC2)c1,35,22,-25,-1,-3,nt,nt,nt,nt,
COc1ccc(Cl)cc1NC(=O)CN(C)C(=O)Cn1cnnn1,2,21,nt,-3,-1,-5,nt,nt,nt,
Cc1ccc(-n2cc(CN3CCN(Cc4nccn4C)CC3)c(-c3cccc(C)c3)n2)cc1,9,30,41,1,-1,-1,nt,nt,nt,
COC(=O)c1ccc2c(c1)C(C)(C)C(/C=C/c1ccc(OC)c(OC)c1OC)=[N+]2C,-3,101*,nt,-14,64*,107*,-11,78*,51*,
C=C1C(=O)C=C[C@]2(C)C[C@@H]3OC(=O)[C@](C)(O)[C@H]3C[C@@H]12,?,73*,-40,3,59*,nt,56*,47*,25,
CCOc1ccc2nc(Cl)c(C3CC(c4ccccc4)=NN3C(=O)c3ccco3)cc2c1 (stereo not drawn),34,56*,-1,122*,124*,4,-1,8,nt,
CCN(C(=O)COC(=O)Cc1c[nH]c2ccccc12)c1c(N)n(Cc2ccccc2)c(=O)[nH]c1=O,0,16,-6,-2,2,-9,nt,nt,nt,
